{"source": "ChEMBL document CHEMBL2157911", "about": "“Synthesis and biological evaluation of a series of podophyllotoxins derivatives as a class of potent antitubulin agents” (Bioorg Med Chem, 2012)", "key": {"HepG2": {"tested_on": "HepG2", "assay": "Cytotoxicity against human HepG2 cells after 48 hrs", "assay_type": "functional, cell-based", "details": "HepG2, 48 h", "method_in_brief": "(§1)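 Cells were grown in RPMI 1640 with 10% fetal serum, 2 mM L-glutamine, […], penicillin and streptomycin. Log-phase cells were seeded, left 24 h at 37 °C/5% CO2 to attach, then exposed to 0–100 µM compound for 48 h (DMSO <0.1%), five wells per concentration.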"}, "HeLa": {"tested_on": "HeLa", "assay": "Cytotoxicity against human HeLa cells after 48 hrs", "assay_type": "functional, cell-based", "method_in_brief": "as §1"}, "K562": {"tested_on": "K562", "assay": "Cytotoxicity against human K562 cells after 48 hrs", "assay_type": "functional, cell-based", "details": "K562, 48 h", "method_in_brief": "as §1"}, "SGC-7901": {"tested_on": "SGC-7901", "assay": "Cytotoxicity against human SGC7901 cells after 48 hrs", "assay_type": "functional, cell-based", "details": "SGC-7901, 48 h", "method_in_brief": "as §1"}, "[1]": {"assay": "Inhibition of goat brain tubulin polymerization after 30 mins", "design": "species or system Capra hircus", "method_in_brief": "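Goat brain tubulin was purified by two polymerization–depolymerization cycles. Tubulin (10 µM) was incubated with compound at 0, 10, 20, 40 or 60 µM in buffer containing 20% glycerol and […] at 37 °C, then cooled to 0 °C. Assembly was followed turbidimetrically in a fluorescence plate reader.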"}}, "data": [{"smiles": "CCCN(CCC)/C(CCO[C@@H]1c2cc3c(cc2[C@@H](c2cc(OC)c(OC)c(OC)c2)[C@H]2C(=O)OC[C@@H]21)OCO3)=N/S(C)(=O)=O", "values": [{"measurement": "IC50", "setting": "HepG2", "result": 2.14, "unit": "µM"}, {"measurement": "IC50", "setting": "HeLa", "result": 2.63, "unit": "µM"}, {"measurement": "IC50", "setting": "K562", "result": 2.96, "unit": "µM"}, {"measurement": "IC50", "setting": "SGC-7901", "result": 2.87, "unit": "µM"}]}, {"smiles": "COc1cc([C@@H]2c3cc4c(cc3[C@@H](OCC/C(=N\\S(C)(=O)=O)NCc3ccccc3)[C@H]3COC(=O)[C@H]23)OCO4)cc(OC)c1OC", "values": [{"measurement": "IC50", "setting": "HepG2", "result": 17.9, "unit": "µM"}, {"measurement": "IC50", "setting": "HeLa", "result": 11.2, "unit": "µM"}, {"measurement": "IC50", "setting": "K562", "result": 12.1, "unit": "µM"}, {"measurement": "IC50", "setting": "SGC-7901", "result": 19.2, "unit": "µM"}]}, {"smiles": "COc1cc([C@@H]2c3cc4c(cc3[C@@H](OCC/C(=N\\S(C)(=O)=O)N3CCCCC3)[C@H]3COC(=O)[C@H]23)OCO4)cc(OC)c1OC", "values": [{"measurement": "IC50", "setting": "HepG2", "result": 57.1, "unit": "µM"}, {"measurement": "IC50", "setting": "HeLa", "result": 10.4, "unit": "µM"}, {"measurement": "IC50", "setting": "K562", "result": 9.01, "unit": "µM"}, {"measurement": "IC50", "setting": "SGC-7901", "result": 18.2, "unit": "µM"}]}, {"smiles": "COc1cc([C@@H]2c3cc4c(cc3[C@@H](OCC/C(=N\\S(C)(=O)=O)N3CCCC3)[C@H]3COC(=O)[C@H]23)OCO4)cc(OC)c1OC", "values": [{"measurement": "IC50", "setting": "HepG2", "result": 20.8, "unit": "µM"}, {"measurement": "IC50", "setting": "HeLa", "result": 5.99, "unit": "µM"}, {"measurement": "IC50", "setting": "K562", "result": 8.34, "unit": "µM"}, {"measurement": "IC50", "setting": "SGC-7901", "result": 11.2, "unit": "µM"}]}, {"smiles": "COc1cc([C@@H]2c3cc4c(cc3[C@@H](OCC/C(=N\\S(C)(=O)=O)N(C3CCCCC3)C3CCCCC3)[C@H]3COC(=O)[C@H]23)OCO4)cc(OC)c1OC", "values": [{"measurement": "IC50", "setting": "HepG2", "result": 1.95, "unit": "µM"}, {"measurement": "IC50", "setting": "HeLa", "result": 4.33, "unit": "µM"}, {"measurement": "IC50", "setting": "K562", "result": 2.61, "unit": "µM"}, {"measurement": "IC50", "setting": "SGC-7901", "result": 3.21, "unit": "µM"}]}, {"smiles": "COc1cc([C@@H]2c3cc4c(cc3[C@@H](OCC/C(N)=N\\S(C)(=O)=O)[C@H]3COC(=O)[C@H]23)OCO4)cc(OC)c1OC", "values": [{"measurement": "IC50", "setting": "HepG2", "result": 2.87, "unit": "µM"}, {"measurement": "IC50", "setting": "HeLa", "result": 3.75, "unit": "µM"}, {"measurement": "IC50", "setting": "K562", "result": 3.48, "unit": "µM"}, {"measurement": "IC50", "setting": "SGC-7901", "result": 4.31, "unit": "µM"}]}, {"smiles": "COc1cc([C@@H]2c3cc4c(cc3[C@@H](OCC/C(=N\\S(C)(=O)=O)N(C)C)[C@H]3COC(=O)[C@H]23)OCO4)cc(OC)c1OC", "values": [{"measurement": "IC50", "setting": "HepG2", "result": 4.17, "unit": "µM"}, {"measurement": "IC50", "setting": "HeLa", "result": 2.58, "unit": "µM"}, {"measurement": "IC50", "setting": "K562", "result": 5.18, "unit": "µM"}, {"measurement": "IC50", "setting": "SGC-7901", "result": 3.71, "unit": "µM"}]}, {"smiles": "COc1cc2c(c(OC)c1OC)-c1ccc(OC)c(=O)cc1[C@@H](NC(C)=O)CC2", "note": "[COLCHICINE]", "values": [{"measurement": "IC50", "setting": "HepG2", "result": 0.02, "unit": "µM"}, {"measurement": "IC50", "setting": "HeLa", "result": 0.1, "unit": "µM"}, {"measurement": "IC50", "setting": "K562", "result": 0.55, "unit": "µM"}, {"measurement": "IC50", "setting": "SGC-7901", "result": 0.05, "unit": "µM"}]}, {"smiles": "COc1cc([C@@H]2c3cc4c(cc3[C@H](O)[C@H]3COC(=O)[C@H]23)OCO4)cc(OC)c1OC", "note": "[PODOFILOX]", "values": [{"measurement": "IC50", "setting": "[1]", "result": 24, "unit": "µM"}, {"measurement": "IC50", "setting": "HepG2", "result": 0.51, "unit": "µM"}, {"measurement": "IC50", "setting": "HeLa", "result": 0.14, "unit": "µM"}, {"measurement": "IC50", "setting": "K562", "result": 4.51, "unit": "µM"}, {"measurement": "IC50", "setting": "SGC-7901", "result": 0.34, "unit": "µM"}]}]}
